In ChEMBL document CHEMBL4513216, “Probing the Open Global Health Chemical Diversity Library for Multistage-Active Starting Points for Next-Generation Antimalarials” (ACS Infect Dis, 2020):

Assay: Toxicity liver stage against HepG2, at 10uM
Format: cell-based
Design: test concentration 10 uM, cell line HepG2-A16-CD81EGFP
Conditions: human, HepG2-A16-CD81EGFP cells; read-out: INHIBITION
In short: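 Uninfected HepG2-A16-CD81EGFP cells, 3 × 10^3 per well, 1536-well, plated on prespotted compound at 10 μM final, parasite-free screening media added to match infected plates; puromycin 10 μM positive, DMSO 0.5% negative; run in parallel with 48 h PbLuc assay at 37 °C, 5% CO2; viability by CellTiter-Glo luminescence, normalized to controls.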

| Structure (SMILES) | cytotoxicity at 10 µM [%] |
| --- | --- |
| CC1=Nc2c(c(=O)[nH]n2C(C)C)C(c2ccsc2)S1 (stereo not drawn) | -2.92 |
| Cn1c(CN2CCOCC2)cc(=O)c(O)c1CN1CCCCC1 | -3.15 |
| COCCn1cnc(-c2nc(C(=O)N3CCOCC3)c3ccccn23)c1 | -10.3 |
| COCC1CN(C(=O)Cc2cccs2)Cc2nnn(CC3CC3)c21 (stereo not drawn) | 5.98 |
| Cc1nc(N2CCOCC2)nc2c1CCN(C(=O)C1CC1)CC2 | 2.23 |
| O=C(c1ccc[nH]1)N1CCOCC2(CCN(C3CCOCC3)C2)C1 (stereo not drawn) | 10.7 |
| COC(=O)Cn1cccc(S(=O)(=O)N2CCC(C)CC2)c1=O | -2.85 |
| CC(C)(C)C(=O)Cn1nc(-c2ccccc2F)ccc1=O | -8.46 |
| COc1cc(C2SCC(=O)Nc3[nH]ncc32)cc2c1OCO2 (stereo not drawn) | 5.28 |
| O=C(CC1CC1)N1C[C@@H](O)[C@H](N2CCN(c3ccccc3)CC2)C1 | -0.38 |
| Cc1nc(C(Cc2ccsc2)NC(=O)CN2CCOCC2)sc1C (stereo not drawn) | 2.7 |
| O=C(CC1CCCC1)N1CCCC1c1ccc(CN2CCOCC2)cn1 (stereo not drawn) | 1.37 |
| O=C(CN1CCCCCC1)N1CCc2nnc(C3CCCNC3)n2CC1 (stereo not drawn) | -5.56 |
| Cc1nc(C2CCN(C(C)C)CC2)sc1Br | -3.02 |
| O=C(Cc1ccc(O)cc1)N1CCCC(O)(CN2CCOCC2)CC1 (stereo not drawn) | -1.45 |
| Cc1noc(C)c1-c1ccc(C2CCCN2CCC(N)=O)nc1 (stereo not drawn) | 1.94 |
| Cc1cccc(CC2CCCN(C(=O)C3CCOCC3)C2)n1 (stereo not drawn) | 2.16 |
| CC(C)(C)c1n[nH]c(C2CN(CCNC3CCCCC3)CCO2)n1 (stereo not drawn) | 6.86 |
| COc1ccc(OC)c(CNC2CCCN(c3cccnn3)C2)c1 (stereo not drawn) | -4.67 |
| Cc1nccn1CCCC(=O)Nc1nc(C(C)C)nn1C | -1.37 |
| CC(=O)c1c(C)cc(C)c(CS(=O)(=O)c2nccn2C)c1C | -4.28 |
| COCCN(CCC#N)S(=O)(=O)c1ccc(F)cc1Cl | 2.13 |

| Structure (SMILES) | cytotoxicity at 10 µM [%] |
| --- | --- |
| FC(F)(F)C1CCCn2c(CNCc3cccs3)nnc21 (stereo not drawn) | 3.79 |
| CCN(CC)C(=O)CNC(=O)c1cnc(-c2ccccc2)nc1 | 12.7 |
| Cc1cccc(C(=O)NC2CCN(c3cnn(C)c3)C2=O)c1C (stereo not drawn) | -1.2 |
| CC(CNC(=O)c1cc(Cl)ccc1I)N1CCCC1 (stereo not drawn) | -5.28 |
| Cc1ccc(CC(=O)N2CCCCC2Cn2cccn2)cn1 (stereo not drawn) | -130 |
| O=C(c1ccccc1)C1CCN(Cc2cc3c(cc2O)CCC3)CC1 | 24.2 |
| O=C(NC1CC1)NC(c1cc(F)ccc1F)C1CC1 (stereo not drawn) | -12.8 |
| CCCOc1ccc(CNCCn2cccn2)cc1 | 9.66 |
| CC/C=C(/C)C(=O)N1CCN(C2=NCC(C)S2)CC1 (stereo not drawn) | -145 |
| CCOC(C(=O)N1CCn2c(C)nnc2C1)c1ccccc1 (stereo not drawn) | 4.93 |
| CC(Cn1cccn1)NCCS(=O)(=O)c1ccc(Cl)cc1 (stereo not drawn) | -6.19 |
| CCN(Cc1ccoc1)C(C(N)=O)c1ccc(C#N)cc1 (stereo not drawn) | -18.6 |
| COc1cccc(CNCCNS(=O)(=O)Cc2ccccc2)c1 | 13.4 |
| COc1ccc(C)c2c1N(C(=O)c1ccc3nnc(C)n3c1)CCC2 | 2.84 |
| Cc1cnn(CCCNCc2csc(COc3ccccc3)n2)c1 | 5.34 |
| CC(=O)Nc1cc(Br)cnc1OCC(F)(F)F | 5.69 |
| Cc1cc(F)c(S(=O)(=O)Nc2ccn(CCCC#N)n2)cc1F | 19.3 |
| COc1ccc(N2CCCN(CC(=O)N3CCNC(=O)C3)CC2)cc1 | 6.06 |
| CN(Cc1ccco1)Cc1ccccc1CNC(=O)c1ccc[nH]1 | -4.11 |
| O=C(Cc1cccs1)N1Cc2nc(CN3CCCC3)oc2C1 | -2.87 |
| CC1c2ncc(Cn3cccn3)n2CCN1S(=O)(=O)C1CC1 (stereo not drawn) | -108 |
| COCCN1CCN(c2cc(OC)ncn2)Cc2ccc(C)nc21 | -99.2 |

| Structure (SMILES) | cytotoxicity at 10 µM [%] |
| --- | --- |
| Cn1ccc(-c2cc(C(=O)N3CCOCC3)c3ccccn23)n1 | 7.9 |
| COCCNC(=O)[C@H]1C[C@@H]2CCN(Cc3ccoc3)C[C@H]2O1 | 2.31 |
| CN(Cc1cc(C(C)(C)C)n[nH]1)C(=O)c1c[nH]nc1-c1cccc(F)c1 | -3.39 |
| CCCSCC(=O)N1CCCC(CO)(CCC)C1 (stereo not drawn) | 4.86 |
| Cc1ccc(O)c(CN2CCCCC2CCN2CCOCC2)c1 (stereo not drawn) | 4.25 |
| COC(=O)c1ccc(CNC(=O)CN2C[C@@H](NC(C)=O)[C@H](C(C)C)C2)o1 | -0.921 |
| COCCCC1(C(=O)O)CCCN(C(=O)c2ccc(C(C)C)[nH]c2=O)C1 (stereo not drawn) | -52.9 |
| Cc1ccc([C@@H]2CN(C(=O)CCc3cc(Cl)no3)C[C@H]2N(C)C)cc1 | 6.74 |
| CNc1ncc(CN(C)C(=O)c2ccc(C3CCCO3)s2)cn1 (stereo not drawn) | 10.2 |
| COc1ncccc1C1CC(=O)NCc2nc3ccccn3c21 (stereo not drawn) | -5.72 |
| N#Cc1c(C2CCOC2)cc(-c2ccc(N3CCCCC3)cc2)nc1N (stereo not drawn) | -8.78 |
| O=C(O)C1(Oc2cccc(F)c2)CCN(c2ccncc2)CC1 | 0.423 |
| Cc1nnc(N2CCC(CCn3ccnc3C)CC2)o1 | -8.14 |
| O=C1CC(c2ncc(-c3ccc4c(c3)OCCO4)[nH]2)CN1C1CC1 (stereo not drawn) | -4.62 |
| Cc1cnc(C)c(N2CCN(CCCc3[nH]nc(C)c3C)CC2)n1 | -10 |
| Cc1nnsc1CN(C)C(=O)CCn1cnc2ccccc21 | 14.7 |
| C=C(C)COc1cccc(C(=O)N(C)C(C)c2c(C)n[nH]c2C)c1 (stereo not drawn) | 2.8 |
| O=C(O)c1ccnc(-c2ccnc(N3CCC(F)(F)CC3)n2)c1 | -12.3 |
| NCCN1C(=O)CC[C@H]2CN(Cc3ccc4occc4c3)CC[C@H]21 | -1.14 |
| CCc1cnc(N)nc1NCCn1cc(Cl)cn1 | 1.5 |
| CC(=O)NCCn1ccnc1-c1cccc(C(C)N(C)C)c1 (stereo not drawn) | 2.4 |
| Cc1cc(C(=O)N2C[C@@H](CN3CCOCC3)C[C@H](CO)C2)nc(C)n1 | 3.63 |

| Structure (SMILES) | cytotoxicity at 10 µM [%] |
| --- | --- |
| CCCc1nc(CN(CC)C(=O)c2ccc(OC)c(OC)c2)no1 | -6.93 |
| CC(C)c1cncnc1N1CC[C@H](N2CCOCC2)[C@H](CCCO)C1 | 5.86 |
| COc1ccccc1OCCCN1CC=C(c2cnn(C)c2)CC1 | 8.32 |
| CCCN(Cc1nccn1C)C(=O)c1cc(C(C)C)on1 | 4.24 |
| CCn1cncc1CNC(=O)c1ccc(C2CCCN2C(=O)COC)s1 (stereo not drawn) | 6.48 |
| CCc1cc(N2CCC(NCCc3nc(C)c(C)s3)CC2)nc(C)n1 | 0.902 |
| CC(C)(C)NC(=O)c1ccccc1NC(=O)c1ccncc1 | -10.3 |
| O=C(O)C(c1ccc2c(c1)OCCO2)N1CCC(N2CCOCC2)CC1 (stereo not drawn) | -0.809 |
| O=C(c1cc(=O)[nH]c(=O)[nH]1)N1CCCCC1c1ccc(F)cc1 (stereo not drawn) | -10.2 |
| CC(C)c1nc(C2CCCN(C(=O)c3ccc(N(C)C)nn3)C2)no1 (stereo not drawn) | -9.71 |
| CCN(CC)c1ccc(C(=O)N2CCC(c3nc(C)no3)CC2)cn1 | -7.42 |
| CN(CC(=O)N1CCCC1)C(=O)Cc1csc(-c2ncccn2)n1 | -9.51 |
| O=C(NCc1ccc(-c2ccn[nH]2)cc1)N1CCC(N2CCCC2)C1 (stereo not drawn) | -8.35 |
| Cc1cccc(-c2ccc(C(=O)NCC(C)(C)C(N)=O)c(=O)[nH]2)c1 | -10.5 |
| CNC(=O)C1CCC(NC(=O)N(C)Cc2c(C)noc2C)CC1 (stereo not drawn) | -13.7 |
| O=C(Nc1cn[nH]c1)c1ccc(O)nc1 | -1.09 |
| CC(C)c1nc(C2CCCN2CC(=O)N2CCNC2=O)no1 (stereo not drawn) | -8.96 |
| CC(NC(=O)NCCn1ccnc1)c1ccc2c(c1)NC(=O)CO2 (stereo not drawn) | -7.36 |
| COc1ccc2cc(C(=O)N3CCCCC3CC(N)=O)[nH]c2c1 (stereo not drawn) | -12.3 |
| O=C(NCCNC(=O)c1scnc1Cl)c1ccccc1 | 8.45 |
| CCc1n[nH]c(C2CN(Cc3nccn3CC)CCO2)n1 (stereo not drawn) | -1.85 |
| CC(C)c1nccn1C1CCCN(C(=O)c2ccc3[nH]nnc3c2)C1 (stereo not drawn) | 1.9 |

| Structure (SMILES) | cytotoxicity at 10 µM [%] |
| --- | --- |
| O=C1CCCCN1c1cccc(CNC2CCCC2)c1 | 6.86 |
| CN(Cc1cn2c(n1)CN(C(=O)CC1CC1)CC2)Cc1ccco1 | -2.21 |
| CC(=O)N1CC(=O)N(c2cnn(C)c2)CC12CCN(CC1CC1)C2 (stereo not drawn) | -2.58 |
| CNC(=O)[C@H]1C[C@@H]2CN(S(=O)(=O)c3ccccc3)C[C@@H]2N1C | -5.27 |
| O=C(c1cccc(Cl)c1)N1CC[C@H]2[C@H]1CCN2CC1CCOCC1 | -0.696 |
| O=C(Cc1ccsc1)N1C[C@@H]2COC[C@]2(COCc2cccnc2)C1 | 2.98 |
| O=C(Cc1ccsc1)N1C[C@@H]2OCCN(CC3CCCO3)[C@@H]2C1 (stereo partly drawn) | -4.42 |
| O=C([C@@H]1CCO[C@@H]2CCN(Cc3ccc(F)cc3)C[C@H]21)N1CCCCO1 | 11.9 |
| CN(C)C(=O)N1CCC2(CC1)CN(Cc1ccccn1)C(=O)CO2 | 2.99 |
| CCCS(=O)(=O)N1Cc2nccn2CC(CN2CCCC2)C1 (stereo not drawn) | -131 |
| CS(=O)(=O)NCc1cnc2n1CCN(Cc1ccsc1)CC2 | -7.96 |
| CCC1=N[C@@]2(CC[C@@H]3CN(Cc4cccc(Cl)c4)C[C@@H]32)C(=O)N1C | -102 |
| Fc1ccccc1CN1CCCC2(CCN(c3ncccn3)CC2)C1 | -132 |
| O=C(CC1CC1)N1CCC2(CC1)CN(c1cccnc1)C(=O)CO2 | -90.8 |
| CC(C)CN1CCC2(C=C(C(=O)N(C)C)c3ccccc32)CC1 | -97.4 |
| CN(Cc1ccco1)[C@@H]1CN(Cc2cccnc2)C[C@@H]2CCCO[C@@H]21 | 8.49 |
| Cc1occc1C(=O)N1C[C@H]2CCCC(OCc3cccnc3)[C@H]2C1 (stereo partly drawn) | 2.72 |
| Cn1cc(CN2C[C@@H]3COC[C@]3(CNC(=O)c3ccccc3)C2)cn1 | -4.02 |
| CCOc1ccc(C(=O)N2C[C@@H]3CC[C@H]2CN(C(=O)C2CCC2)C3)cc1 | -4.68 |
| c1ccc(CNc2ncc(CN3CC[C@@H]4CC[C@H](C3)N4)cn2)cc1 | -3.8 |
